Experiments:
[1] = tested on: Human immunodeficiency virus 1; assay: Ratio of EC50 for HIV1 harboring reverse transcriptase K103N/Y181C double mutant to EC50 for wild type HIV1 NL4.3; assay type: functional
Summary of the method: (§1)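 Fold change is the EC50 against the named mutant strain divided by the EC50 against wild-type HIV-1 NL4-3. […] Means of 2–3 independent experiments in triplicate.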

[2] = tested on: Human immunodeficiency virus 1; assay: Ratio of EC50 for HIV1 harboring reverse transcriptase Y181C mutant to EC50 for wild type HIV1 NL4.3; assay type: functional; summary of the method: as §1
[3] = tested on: Human immunodeficiency virus 1; assay: Antiviral activity against HIV1 harboring reverse transcriptase Y181C mutant infected in human MT4 cells assessed as inhibition of virus-induced cell death measured after 5 days of infection by MTT method; assay type: functional, organism-based; conditions: Human immunodeficiency virus 1, MT4, 120 h
Summary of the method: (§2)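 MT-4 cells infected with the named NNRTI-resistant HIV-1 RT mutant strain, in the presence of a range of compound concentrations. Viable cells counted at day 5 post-infection by tetrazolium (MTT) colorimetry. […] Mean of 2–3 independent experiments, each in triplicate.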

[4] = target: Human immunodeficiency virus type 1 reverse transcriptase (Human immunodeficiency virus 1, UniProt Q72547, L100I); assay: Inhibition of HIV1 wild-type reverse transcriptase L100I mutant using [3H]dTTP by scintillation counting
Summary of the method: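 RNA-dependent DNA polymerase activity of recombinant RT (2–4 nM) on poly(rA)/oligo(dT) 10:1 with [3H]dTTP (1 Ci/mmol). Incubation at 37 °C. Acid-insoluble radioactivity collected on GF/C filters after 5% cold TCA, counted by scintillation.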

[5] = tested on: Human immunodeficiency virus 1; assay: Antiviral activity against HIV1 harboring reverse transcriptase K103N/Y181C double mutant infected in human MT4 cells assessed as inhibition of virus-induced cell death measured after 5 days of infection by MTT method; assay type: functional, organism-based; conditions: Human immunodeficiency virus 1, MT4, 120 h; summary of the method: as §2
[6] = tested on: Human immunodeficiency virus 1; assay: Antiviral activity against HIV1 harboring reverse transcriptase […] mutant infected in human MT4 cells assessed as inhibition of virus-induced cell death measured after 5 days of infection by MTT method; assay type: functional, organism-based; conditions: Human immunodeficiency virus 1, MT4, 120 h; summary of the method: as §2
[7] = tested on: Human immunodeficiency virus 1; assay: Ratio of efavirenz EC50 to compound EC50 for HIV1 harboring reverse transcriptase L100I mutant infected in human MT4 cells; assay type: functional
[8] = Selectivity index, ratio of CC50 for human MT4 cells to EC50 for HIV1 NL4.3 infected in human MT4 cells; assay type: toxicity, cell-based; conditions: read-out: Ratio CC50/EC50
Summary of the method: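 Ratio CC₅₀/EC₅₀. CC₅₀ is from mock-infected MT-4 cells and EC₅₀ from HIV-1 NL4-3-infected MT-4 cells, both read by MTT at day 5 post-infection.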

[9] = tested on: Human immunodeficiency virus 2; assay: Antiviral activity against HIV-2 ROD infected in human CEM cells assessed as protection of cells monitored by giant cell formation by microscopy; assay type: functional, organism-based; conditions: Human immunodeficiency virus 2, ISOLATE ROD, CCRF-CEM
Summary of the method: (§3)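 Human CEM cultures (~3 × 10⁵ cells/mL) infected with ~100 CCID₅₀ per mL of HIV-1 IIIB or HIV-2 ROD, seeded with serial compound dilutions. Incubated 4 days at 37 °C; syncytium (giant cell) formation scored by microscopy. EC₅₀ = concentration protecting cells from viral cytopathicity by 50%. Means of two to three independent experiments, each in triplicate.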

[10] = tested on: Human immunodeficiency virus 1; assay: Antiviral activity against HIV1 NL4.3 infected in human MT4 cells assessed as inhibition of virus-induced cell death measured after 5 days of infection by MTT method; assay type: functional, organism-based; conditions: Human immunodeficiency virus 1, NL4.3, MT4, 120 h
Summary of the method: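 Lymphoid MT-4 cells (NIH AIDS Reagent Program) infected with HIV-1 NL4-3 in the presence of varying compound concentrations. On day 5 post-infection, viable cells were counted by MTT tetrazolium colorimetry. EC₅₀ = concentration inhibiting virus-induced cell death by 50%. Means of two to three independent experiments, each in triplicate.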

[11] = Cytotoxicity against human MT4 cells assessed as cell viability by MTT assay; assay type: cell-based
Summary of the method: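 Mock-infected MT-4 cells exposed to a range of compound concentrations. Viable cells measured by MTT colorimetry at day 5. CC₅₀ = concentration causing 50% death of non-infected cells. Means of two to three independent experiments, each in triplicate.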

[12] = target: T1, Human immunodeficiency virus type 1 reverse transcriptase (Human immunodeficiency virus 1, UniProt Q72547); assay: Inhibition of HIV1 wild-type reverse transcriptase Y181I/Y181C mutant using [3H]dTTP by scintillation counting
[13] = target: T1, Human immunodeficiency virus type 1 reverse transcriptase; assay: Inhibition of HIV1 wild-type reverse transcriptase using [3H]dTTP by scintillation counting
[14] = tested on: Human immunodeficiency virus 1; assay: Antiviral activity against HIV1 3B infected in human CEM cells assessed as protection of cells monitored by giant cell formation by microscopy; assay type: functional, organism-based; conditions: Human immunodeficiency virus 1, 3B, CCRF-CEM; summary of the method: as §3
[15] = tested on: Human immunodeficiency virus 1; assay: Ratio of EC50 for HIV1 harboring reverse transcriptase K103N mutant to EC50 for wild type HIV1 NL4.3; assay type: functional; summary of the method: as §1
[16] = tested on: Human immunodeficiency virus 1; assay: Ratio of EC50 for HIV1 harboring reverse transcriptase […] mutant to EC50 for wild type HIV1 NL4.3; assay type: functional; summary of the method: as §1
[17] = tested on: Human immunodeficiency virus 1; assay: Antiviral activity against HIV1 harboring reverse transcriptase K103N mutant infected in human MT4 cells assessed as inhibition of virus-induced cell death measured after 5 days of infection by MTT method; assay type: functional, organism-based; conditions: Human immunodeficiency virus 1, MT4, 120 h; summary of the method: as §2
[18] = target: Human immunodeficiency virus type 1 reverse transcriptase (Human immunodeficiency virus 1, UniProt Q72547, K103N); assay: Inhibition of HIV1 wild-type reverse transcriptase K103N mutant using [3H]dTTP by scintillation counting
[19] = target: Human immunodeficiency virus type 1 reverse transcriptase (Human immunodeficiency virus 1, UniProt Q72547, V106A); assay: Inhibition of HIV1 wild-type reverse transcriptase V106A mutant using [3H]dTTP by scintillation counting
[20] = tested on: Human immunodeficiency virus 1; assay: Ratio of EC50 for HIV1 harboring reverse transcriptase Y188L mutant to EC50 for wild type HIV1 NL4.3; assay type: functional; summary of the method: as §1
[21] = tested on: Human immunodeficiency virus 1; assay: Antiviral activity against HIV1 harboring reverse transcriptase Y188L mutant infected in human MT4 cells assessed as inhibition of virus-induced cell death measured after 5 days of infection by MTT method; assay type: functional, organism-based; conditions: Human immunodeficiency virus 1, MT4, 120 h; summary of the method: as §2
[22] = tested on: Human immunodeficiency virus 1; assay: Ratio of AZT EC50 to compound EC50 for HIV1 harboring reverse transcriptase K103N mutant infected in human MT4 cells; assay type: functional
[23] = tested on: Human immunodeficiency virus 1; assay: Ratio of efavirenz EC50 to compound EC50 for HIV1 harboring reverse transcriptase K103N mutant infected in human MT4 cells; assay type: functional
[24] = tested on: Human immunodeficiency virus 1; assay: Ratio of efavirenz EC50 to compound EC50 for HIV1 harboring reverse transcriptase Y188L mutant infected in human MT4 cells; assay type: functional
[25] = tested on: Human immunodeficiency virus 1; assay: Ratio of efavirenz EC50 to compound EC50 for HIV1 harboring reverse transcriptase Y181C mutant infected in human MT4 cells; assay type: functional
[26] = tested on: Human immunodeficiency virus 1; assay: Ratio of EC50 for HIV1 harboring reverse transcriptase K103N mutant to EC50 for wild type HIV1 3B; assay type: functional

| SMILES | Ratio EC50 [1] | Ratio EC50 [2] | EC50 [3] | IC50 [4] | EC50 [5] | EC50 [6] | Ratio EC50 [7] | selectivity ratio [8] | EC50 [9] | EC50 [10] | CC50 [11] | IC50 [12] | IC50 [13] | EC50 [14] | Ratio EC50 [15] | Ratio EC50 [16] | EC50 [17] | IC50 [18] | Ratio EC50 [20] | EC50 [21] | other results |
| --- | --- | --- | --- | --- | --- | --- | --- | --- | --- | --- | --- | --- | --- | --- | --- | --- | --- | --- | --- | --- | --- |
| Cc1cc(C)cc(S(=O)(=O)c2c(C(=O)NCc3ccccc3F)[nH]c3ccc(Cl)cc23)c1 | 3153 | 324 | 0.22 µM | 0.07 µM | 2.14 µM | 0.0054 µM | 10 | > 78100 | > 2 µM | 0.00068 µM | > 53.1 µM | > 20 µM | 0.18 µM | 0.0036 µM | 11.5 | 7.9 | 0.0078 µM | 0.1 µM | – | – | – |
| Cc1cc(C)cc(S(=O)(=O)c2c(C(=O)N[C@H](C)c3ccccc3)[nH]c3ccc(Cl)cc23)c1 | 795 | 41 | 0.086 µM | 0.05 µM | 1.67 µM | – | – | – | – | 0.0021 µM | – | 2.53 µM | 0.039 µM | – | 2 | – | 0.0043 µM | 0.09 µM | 92 | 0.193 µM | IC50 [19]: 0.065 µM |
| Cc1cc(C)cc(S(=O)(=O)c2c(C(=O)NCc3ccc(F)cc3)[nH]c3ccc(Cl)cc23)c1 | 45750 | 145 | 0.16 µM | 0.03 µM | 50.3 µM | 0.0059 µM | 10 | > 48300 | > 10 µM | 0.0011 µM | > 53.1 µM | > 20 µM | 0.026 µM | 0.0053 µM | 14.5 | 5.4 | 0.016 µM | 0.024 µM | – | – | – |
| Cc1cc(C)cc(S(=O)(=O)c2c(C(=O)NCc3ccc(N)cc3)[nH]c3ccc(Cl)cc23)c1 | 2847 | 52 | 0.011 µM | – | 0.598 µM | – | – | – | – | 0.00021 µM | 6.37 µM | 0.201 µM | 0.0077 µM | – | 20 | – | 0.0042 µM | 0.034 µM | 2338 | 0.491 µM | Ratio EC50 [22]: >3; Ratio EC50 [23]: > 546; Ratio EC50 [24]: 1.5 |
| Cc1cc(C)cc(S(=O)(=O)c2c(C(=O)NCc3cccc(F)c3)[nH]c3ccc(Cl)cc23)c1 | 20391 | 6.3 | 0.0043 µM | 0.04 µM | 13.9 µM | 0.005 µM | 10 | > 78100 | > 10 µM | 0.00068 µM | > 53.1 µM | > 20 µM | 0.07 µM | 0.0043 µM | 6.5 | 7.4 | 0.0044 µM | 0.16 µM | – | – | Ratio EC50 [22]: > 3; Ratio EC50 [25]: 37; Ratio EC50 [23]: >546 |
| Cc1cc(C)cc(S(=O)(=O)c2c(C(=O)NC(C)c3ccccc3)[nH]c3ccc(Cl)cc23)c1 (racemic) | 5445 | 1200 | 0.72 µM | 0.07 µM | 3.27 µM | 0.026 µM | – | > 206000 | > 10 µM | 0.0006 µM | > 53.5 µM | 8.23 µM | 0.04 µM | 0.016 µM | 55 | 43 | 0.033 µM | 0.54 µM | – | – | IC50 [19]: 0.05 µM |
| Cc1cc(C)cc(S(=O)(=O)c2c(C(=O)N[C@@H](C)c3ccccc3)[nH]c3ccc(Cl)cc23)c1 | >5778 | 550 | 3.47 µM | 0.08 µM | > 36.4 µM | – | – | – | – | 0.0063 µM | – | > 20 µM | 0.05 µM | – | 20 | – | 0.128 µM | 9.4 µM | >5778 | > 36.4 µM | IC50 [19]: 0.028 µM |
| Cc1cc(C)cc(S(=O)(=O)c2c(C(=O)NCc3ccccc3[N+](=O)[O-])[nH]c3ccc(Cl)cc23)c1 | 2335 | 20 | 0.016 µM | – | 1.87 µM | – | – | > 62800 | – | 0.0008 µM | > 50.2 µM | > 20 µM | 0.023 µM | – | 7.5 | – | 0.006 µM | 0.023 µM | 351 | 0.281 µM | Ratio EC50 [24]: 2.7 |
| Cc1cc(C)cc(S(=O)(=O)c2c(C(=O)NC(C)Cc3ccccc3)[nH]c3ccc(Cl)cc23)c1 (racemic) | 23 | >11 | > 1 µM | – | > 2.08 µM | 0.38 µM | – | – | – | – | – | – | – | 0.091 µM | – | 4.2 | 0.53 µM | – | >11 | > 1 µM | Ratio EC50 [26]: 5.8 |
| Cc1cc(C)cc(CNC(=O)c2[nH]c3ccc(Cl)cc3c2S(=O)(=O)c2cc(C)cc(C)c2)c1 | >12332 | >476 | > 2 µM | 5.9 µM | > 51.8 µM | 0.065 µM | – | > 12400 | > 2 µM | 0.0042 µM | > 52 µM | > 20 µM | 7 µM | 0.028 µM | 43 | 15 | 0.18 µM | > 20 µM | – | – | – |
